# Laboratory results from ChEMBL document CHEMBL1149833, “Lignans from Kadsura angustifolia” (J Nat Prod, 2008).
# pEC50: −log10 of the molar value.
# Legend:
# [1] = system: Human immunodeficiency virus 1; experiment: Antiviral activity against HIV1 in human C8166 cells assessed as prevention of virus-induced cytopathic effect; assay type: functional, organism-based; conditions: Human immunodeficiency virus 1, C8166
# Method in brief: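 HIV-1 infection of C8166 cells, with protection measured as inhibition of virus-induced cytopathic effects and reported as EC50. Cytotoxicity in the same cells was determined in parallel. AZT served as positive control.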
# [2] = Cytotoxicity against human C8166 cells by MTT assay; assay type: cell-based
# Method in brief: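 MTT viability assay on C8166 cells, reported as CC50. It was run in parallel with the HIV-1 cytopathic-effect assay, with AZT as positive control.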
# [3] = Selectivity index, Ratio of CC50 for human C8166 cells to EC50 for HIV1
Compound,pEC50 [1],CC50 [2] [µM],Ratio [3]
COc1cc2c(c(OC)c1OC)-c1c(cc3c(c1OC)OCO3)[C@H]1O[C@@H]2[C@@H](C)[C@H]1C [KADSULIGNAN L],4.58,361,
COc1cc2c(c(O)c1OC)-c1c(cc(OC)c(OC)c1OC)[C@@H](OC(C)=O)[C@H](C)[C@](C)(O)[C@@H]2OC(=O)/C=C/c1ccccc1 [KADANGUSTIN C],4.42,190,
COc1cc2c(c(O)c1OC)-c1c(cc(OC)c(OC)c1OC)[C@@H](OC(C)=O)[C@H](C)[C@H](C)[C@@H]2OC(=O)/C=C/c1ccccc1 [KADANGUSTIN D],4.59,97.5,
COc1cc2c(c(O)c1OC)-c1c(cc(OC)c(OC)c1OC)[C@@H](OC(C)=O)[C@H](C)[C@H](C)[C@@H]2O [KADANGUSTIN A],< 3.70,> 200,
COc1cc2c(c(O)c1OC)-c1c(cc3c(c1OC)OCO3)[C@@H](O)[C@H](C)[C@H](C)C2 [BINANKADSURIN A],5.41,227,
COc1ccc(CC(C)C(C)C(O)c2cc(O)c(OC)c(OC)c2)cc1OC (centres undefined) [KADANGUSTIN H],4.57,30.7,
COc1c2c(cc3c1-c1c(cc4c(c1OC)OCO4)[C@@H](OC(C)=O)[C@H](C)[C@H](C)[C@@H]3O)OCO2 [KADANGUSTIN B],3.82,> 200,
COc1ccc([C@H]2Oc3c(OC)cc(C=O)cc3[C@@H]2C)cc1O [PERSEAL F],4.39,270,
C/C=C(\C)C(=O)O[C@@H]1c2cc(OC)c(OC)c(O)c2-c2c(cc(OC)c(OC)c2OC)[C@@H](OC(C)=O)[C@H](C)[C@@H]1C [KADANGUSTIN G],4.59,72.2,
COc1ccc(C(c2ccc(OC)c(OC)c2)C(C)C(C)CO)cc1OC (centres undefined) [KADANGUSTIN J],4.35,247,
COc1cc2c(c(O)c1OC)-c1c(cc(O)c(OC)c1OC)[C@@H](O)[C@H](C)[C@H](C)C2 [DEANGELOYLSCHISANTHERIN F],3.70,281,
COc1c2c(cc3c1-c1c(cc4c(c1OC)OCO4)[C@@H](O)[C@H](C)[C@H](C)C3=O)OCO2 [SCHISANTHERIN Q],4.34,212,4.61
C/C=C(/C)C(=O)O[C@@H]1c2cc(OC)c(OC)c(O)c2-c2c(cc(OC)c(OC)c2OC)[C@@H](OC(C)=O)[C@H](C)[C@@H]1C [KADANGUSTIN F],4.14,160,
COc1cc(C[C@@H](C)[C@@H](C)Cc2ccc(O)c(OC)c2)ccc1O [MESODIHYDROGUAIARETIC ACID],4.81,49.1,
C/C=C(/C)C(=O)O[C@@H]1c2cc(OC)c(OC)c(OC)c2-c2c(cc3c(c2OC)OCO3)[C@@H](OC(C)=O)[C@H](C)[C@]1(C)O [KADSURARIN],3.77,> 200,
COc1cc(C(O)C(C)C(C)Cc2cc(OC)c3c(c2)OCO3)cc(O)c1OC (centres undefined) [KADANGUSTIN I],4.67,35.1,
C=CCc1cc(OC)c2c(c1)[C@H](CO)[C@@H](c1ccc(O)c(OC)c1)O2,4.88,38.1,
C/C=C(/C)C(=O)O[C@@H]1c2cc3c(c(OC)c2-c2c(cc4c(c2OC)OCO4)[C@@H](O)[C@H](C)[C@@H]1C)OCO3 [SCHISANTHERIN L],3.86,> 200,
COc1cc2c(c(OC)c1OC)-c1c(cc(OC)c(OC)c1OC)[C@@H]1O[C@H]2[C@H](C)[C@@H]1C [KADSULIGNAN N],4.36,382,
COc1cc2c(c(O)c1OC)-c1c(cc(OC)c(OC)c1OC)[C@@H](OC(C)=O)[C@H](C)[C@H](C)[C@@H]2OC(=O)c1ccccc1 [KADANGUSTIN E],4.22,138,
COc1c2c(cc3c1-c1c(cc4c(c1OC)OCO4)[C@@H]1O[C@H]3[C@H](C)[C@@H]1C)OCO2 [EPOXIDESCHISANDRIN C],5.03,220,
C/C=C(/C)C(=O)Oc1c(OC)c(OC)cc2c1-c1c(cc(O)c(OC)c1OC)[C@@H](O)[C@H](C)[C@H](C)C2 [SCHISANTHERIN F],4.02,> 200,
COc1c2c(cc3c1-c1c(cc4c(c1OC)OCO4)[C@@H](O)[C@@H](C)[C@@H](C)[C@@H]3O)OCO2 [SCHISANTHERIN P],3.81,> 200,
COc1c2c(cc3c1-c1c(cc4c(c1OC)OCO4)[C@@H](O)[C@@H](C)[C@@H](C)C3)OCO2 [GOMISIN R],4.26,221,
